ChEMBL document CHEMBL5712087, “Targeting bromodomain-containing protein 4 (BRD4) inhibits MYC expression in colorectal cancer cells” (Neoplasia, 2019)
The source made the active and inactive calls. The calls are words filed in the database; no cut-off is given here.

Key:
[1] = molecular target: T1, Protein cereblon/Bromodomain-containing protein 4 (Homo sapiens) (UniProt O60885+Q96SW2); experiment: PROTAC activity at BRD4/Cereblon in human LS174T cells assessed as BRD4 protein degradation at 100 to 1000 nM for 24 hrs by Western blot analysis; format: cell-based; details: dose 100-1000 nM
T1 sequence (Q96SW2 whole entry, looked up, other chains not shown): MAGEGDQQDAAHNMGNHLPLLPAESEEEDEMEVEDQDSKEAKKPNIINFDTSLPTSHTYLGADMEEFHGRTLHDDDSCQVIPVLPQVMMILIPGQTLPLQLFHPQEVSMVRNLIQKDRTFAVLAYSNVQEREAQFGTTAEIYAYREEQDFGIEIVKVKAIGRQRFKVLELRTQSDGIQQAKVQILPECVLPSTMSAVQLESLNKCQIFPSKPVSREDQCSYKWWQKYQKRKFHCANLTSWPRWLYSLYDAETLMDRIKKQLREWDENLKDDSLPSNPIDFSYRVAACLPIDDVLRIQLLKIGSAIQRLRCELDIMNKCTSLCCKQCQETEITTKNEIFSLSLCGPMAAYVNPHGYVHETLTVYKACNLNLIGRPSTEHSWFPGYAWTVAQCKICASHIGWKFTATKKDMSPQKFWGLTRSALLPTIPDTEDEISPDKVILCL
Outline: (§1)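 Cells treated 24 h across 1 nM–10 µM range (fibroblasts at 500/1000 nM). Immunoblot: RIPA lysate with 2.5 mmol/l DTT, 15 µg per lane on 10% SDS-PAGE, nitrocellulose, 5% milk block 1 h. BRD4 or MYC primary 1:1,000 overnight at 4 °C, HRP secondary 1:10,000 for 60 min; GAPDH/β-actin loading control; ECL detection.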

[2] = molecular target: T1, Protein cereblon/Bromodomain-containing protein 4 (Homo sapiens); experiment: PROTAC activity at BRD4/Cereblon in human LS174T cells assessed as BRD4 mRNA level at 500 to 1000 nM for 24 hrs by RT-qPCR analysis; format: cell-based; details: dose 500-1000 nM
Outline: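 Total RNA from 10^6 cells after 24 h treatment, Trizol-extracted and integrity-checked. 0.7 µg reverse transcribed, then SYBR-type qPCR: 95 °C 5 min, 40 cycles of 95 °C 15 s/60 °C 60 s. Melting curves checked. MYC or BRD4 normalised to PPIA and ACTB by ΔΔCq. At least three experiments; means ± SD.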

[3] = molecular target: T1, Protein cereblon/Bromodomain-containing protein 4 (Homo sapiens); experiment: PROTAC activity at BRD4/Cereblon in human LS174T cells assessed as BRD4 protein degradation at 250 to 500 nM pretreated with thalidomide for 4 hrs by Western blot analysis; format: cell-based; details: dose 250-500 nM
[4] = molecular target: T1, Protein cereblon/Bromodomain-containing protein 4 (Homo sapiens); experiment: PROTAC activity at BRD4/Cereblon in human LS174T cells assessed as decrease in MYC protein expression at […] for 24 hrs by Western blot analysis; format: cell-based; outline: as §1
[5] = molecular target: T1, Protein cereblon/Bromodomain-containing protein 4 (Homo sapiens); experiment: PROTAC activity at BRD4/Cereblon in human fibroblast cells assessed as effect on MYC protein expression at 500 to 1000 nM for 24 hrs by Western blot analysis; format: cell-based; details: dose 500-1000 nM; outline: as §1
[6] = molecular target: T1, Protein cereblon/Bromodomain-containing protein 4 (Homo sapiens); experiment: PROTAC activity at BRD4/Cereblon in human Caco-2 cells assessed as decrease in BRD4 protein degradation at 5 to 10 uM for 24 hrs by Western blot analysis; format: cell-based; details: dose 5-10 µM
Outline: (§2)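 Eight CRC lines exposed 24 h to PROTAC at 5 or 10 µM (stocks 2 mM in DMSO, diluted in PBS or medium). Lysis in RIPA with protease/phosphatase inhibitors and 2.5 mmol/l DTT; 15 µg protein on 10% SDS-PAGE, semi-dry transfer to nitrocellulose. Anti-BRD4 or anti-MYC at 1:1,000 overnight at 4 °C; GAPDH or β-actin loading control; chemiluminescence.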

[7] = molecular target: T1, Protein cereblon/Bromodomain-containing protein 4 (Homo sapiens); experiment: PROTAC activity at BRD4/Cereblon in human SW480 cells assessed as decrease in BRD4 protein degradation at 5 to 10 uM for 24 hrs by Western blot analysis; format: cell-based; details: dose 5-10 µM; outline: as §2
[8] = molecular target: T1, Protein cereblon/Bromodomain-containing protein 4 (Homo sapiens); experiment: PROTAC activity at BRD4/Cereblon in human HT-29 cells assessed as decrease in BRD4 protein degradation at 5 to 10 uM for 24 hrs by Western blot analysis; format: cell-based; details: dose 5-10 µM; outline: as §2
[9] = molecular target: T1, Protein cereblon/Bromodomain-containing protein 4 (Homo sapiens); experiment: PROTAC activity at BRD4/Cereblon in human HCT116 p53+/+ cells assessed as decrease in MYC protein expression at 5 to 10 uM for 24 hrs by Western blot analysis; format: cell-based; details: HCT-116, dose 5-10 µM; outline: as §2
[10] = molecular target: T1, Protein cereblon/Bromodomain-containing protein 4 (Homo sapiens); experiment: PROTAC activity at BRD4/Cereblon in human LS174T cells assessed as decrease in MYC protein expression at 5 to 10 uM for 24 hrs by Western blot analysis; format: cell-based; details: dose 5-10 µM; outline: as §2
[11] = molecular target: T1, Protein cereblon/Bromodomain-containing protein 4 (Homo sapiens); experiment: PROTAC activity at BRD4/Cereblon in human HT-29 cells assessed as decrease in MYC protein expression at 5 to 10 uM for 24 hrs by Western blot analysis; format: cell-based; details: dose 5-10 µM; outline: as §2
[12] = molecular target: T1, Protein cereblon/Bromodomain-containing protein 4 (Homo sapiens); experiment: PROTAC activity at BRD4/Cereblon in human LS174T cells assessed as BRD4 protein degradation at 1 uM for 2 hrs by Immunofluorescence analysis
[13] = molecular target: T2, von Hippel-Lindau disease tumor suppressor/Bromodomain-containing protein 4 (Homo sapiens) (UniProt O60885+P40337); experiment: PROTAC activity at BRD4/VHL E3 ligase in human LS174T cells assessed as complete BRD4 protein degradation at […] for 24 hrs by Western blot analysis; format: cell-based
T2 sequence (P40337 whole entry, looked up, other chains not shown): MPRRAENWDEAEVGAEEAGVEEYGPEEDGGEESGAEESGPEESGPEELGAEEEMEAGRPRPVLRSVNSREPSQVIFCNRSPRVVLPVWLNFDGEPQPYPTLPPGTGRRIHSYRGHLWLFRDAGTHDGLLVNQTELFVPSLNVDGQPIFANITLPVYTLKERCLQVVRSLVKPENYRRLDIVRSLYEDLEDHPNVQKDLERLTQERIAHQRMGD
Outline: (§3)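 LS174t cells (RPMI 1640, 10% FCS) were exposed to 1 nM–10 µM for 24 h. Lysates in RIPA with inhibitors and 2.5 mmol/l DTT; 15 µg protein was run on 10% SDS-PAGE and transferred to nitrocellulose. BRD4 or MYC primary antibodies were used at 1:1,000 overnight at 4 °C, HRP secondary 1:10,000, and GAPDH/β-actin as loading control. Detection was by chemiluminescence.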

[14] = molecular target: T2, von Hippel-Lindau disease tumor suppressor/Bromodomain-containing protein 4 (Homo sapiens); experiment: PROTAC activity at BRD4/VHL E3 ligase in human LS174T cells assessed as decrease in MYC protein expression at […] for 24 hrs by Western blot analysis; format: cell-based; outline: as §3
[15] = molecular target: T2, von Hippel-Lindau disease tumor suppressor/Bromodomain-containing protein 4 (Homo sapiens); experiment: PROTAC activity at BRD4/VHL E3 ligase in human Caco-2 cells assessed as decrease in BRD4 protein degradation at 5 to 10 uM for 24 hrs by Western blot analysis; format: cell-based; details: dose 5-10 µM; outline: as §2
[16] = molecular target: T2, von Hippel-Lindau disease tumor suppressor/Bromodomain-containing protein 4 (Homo sapiens); experiment: PROTAC activity at BRD4/VHL E3 ligase in human COLO 320 cells assessed as decrease in MYC protein expression at 5 to 10 uM for 24 hrs by Western blot analysis; format: cell-based; details: dose 5-10 µM; outline: as §2
[17] = molecular target: T2, von Hippel-Lindau disease tumor suppressor/Bromodomain-containing protein 4 (Homo sapiens); experiment: PROTAC activity at BRD4/VHL E3 ligase in human DLD-1 cells assessed as decrease in MYC protein expression at 5 to 10 uM for 24 hrs by Western blot analysis; format: cell-based; details: dose 5-10 µM; outline: as §2
[18] = molecular target: T2, von Hippel-Lindau disease tumor suppressor/Bromodomain-containing protein 4 (Homo sapiens); experiment: PROTAC activity at BRD4/VHL E3 ligase in human HT-29 cells assessed as decrease in MYC protein expression at 5 to 10 uM for 24 hrs by Western blot analysis; format: cell-based; details: dose 5-10 µM; outline: as §2
[19] = molecular target: T2, von Hippel-Lindau disease tumor suppressor/Bromodomain-containing protein 4 (Homo sapiens); experiment: PROTAC activity at BRD4/VHL E3 ligase in human LS174T dbet1 resistant cells assessed as MYC protein expression at 500 to 1000 nM for 24 hrs by Western blot analysis; format: cell-based; details: dose 500-1000 nM
Outline: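 Resistant LS174t cells were derived by four months' exposure to rising dBET1 concentrations, with outgrowing cells expanded. Resistant and parental cells were then treated and analysed for BRD4 and MYC protein by western blot (GAPDH/β-actin control) and for MYC mRNA by qPCR normalised to PPIA/ACTB (ΔΔCq).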

[20] = molecular target: T2, von Hippel-Lindau disease tumor suppressor/Bromodomain-containing protein 4 (Homo sapiens); experiment: PROTAC activity at BRD4/VHL E3 ligase in human LS174T cells assessed as BRD4 protein degradation at 1 µM for 2 hrs by Immunofluorescence analysis

| Compound | Activity [1] | Activity [2] | Activity [3] | Activity [4] | Activity [5] | Activity [6] | Activity [7] | Activity [8] | Activity [9] | Activity [10] | Activity [11] | Activity [12] | Activity [13] | Activity [14] | Activity [15] | Activity [16] | Activity [17] | Activity [18] | Activity [19] | Activity [20] |
| --- | --- | --- | --- | --- | --- | --- | --- | --- | --- | --- | --- | --- | --- | --- | --- | --- | --- | --- | --- | --- |
| Cc1sc2c(c1C)C(c1ccc(Cl)cc1)=N[C@@H](CC(=O)NCCCCNC(=O)COc1cccc3c1C(=O)N(C1CCC(=O)NC1=O)C3=O)c1nnc(C)n1-2 (stereo not given in full) | Dose-Dependent Effect | inactive | inactive | Active | inactive | Active | inactive | Active | Active | Active | Active | Active |  |  |  |  |  |  |  |  |
| Cc1ncsc1-c1ccc(CNC(=O)[C@@H]2C[C@@H](O)CN2C(=O)[C@@H](NC(=O)COCCOCCOCCNC(=O)C[C@@H]2N=C(c3ccc(Cl)cc3)c3c(sc(C)c3C)-n3c(C)nnc32)C(C)(C)C)cc1 |  |  |  |  |  |  |  |  |  |  |  |  | Active | Active | Active | Active | inactive | Active | Active | Active |
